Measurements taken from ChEMBL document CHEMBL2413060, “Synthesis, biological evaluation and molecular docking studies of some pyrimidine derivatives” (2013).
In brackets after ≈: the same amount, converted by molar mass.

Experiments:
Assay type in all cases: functional
UACC-257 = assay: Cytotoxicity against human UACC257 cells assessed as growth inhibition at 10 uM; settings: read-out: GI
How it was run: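 Single-dose screen in a sixty-cell human tumour line panel; percent growth of treated cells relative to untreated was read and reported as percentage growth inhibition, shown as a mean graph. Compounds meeting the threshold inhibition criteria went on to five-dose testing.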

Staphylococcus aureus [1] = assay: Antibacterial activity against Staphylococcus aureus ATCC 6538P assessed as diameter of inhibition zone at 1 mg/ml after 24 hrs by cup diffusion method (reference value: 15 mm); settings: read-out: DIZ
Candida albicans [2] = assay: Antifungal activity against Candida albicans ATCC 2091 assessed as diameter of inhibition zone at 1 mg/ml after 48 hrs by cup diffusion method (reference value: 22 mm); settings: ATCC 2091, 48 h, read-out: DIZ
Pseudomonas aeruginosa [3] = assay: Antibacterial activity against Pseudomonas aeruginosa ATCC 9027 assessed as diameter of inhibition zone at 1 mg/ml after 24 hrs by cup diffusion method (reference value: 16 mm); settings: ATCC 9027, 24 h, read-out: DIZ
OVCAR-8 = assay: Cytotoxicity against human OVCAR8 cells assessed as growth inhibition at 10 uM; settings: read-out: GI
How it was run: (§1)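 Single-dose screen on human tumour cell lines. Growth of treated cells is expressed as percent of untreated growth, plotted as a mean graph, and reported as percent growth inhibition.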

Shigella flexneri [4] = assay: Antibacterial activity against Shigella flexneri ATCC 15391 assessed as diameter of inhibition zone at 1 mg/ml after 24 hrs by cup diffusion method (reference value: 17 mm); settings: ATCC 15391, 24 h, read-out: DIZ
Candida albicans [5] = assay: Antifungal activity against Candida albicans ATCC 2091 after 48 hrs by two-fold serial dilution method; settings: ATCC 2091, 48 h
How it was run: (§2)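 Two-fold serial broth dilution in sterile nutrient broth at 500, 250, 125, 62.5, 31.25, 15.63, 7.82 and 3.91 µg/ml, with dimethylformamide ≤2.5%. Organisms were pre-grown 24 h in broth, and 0.1 ml inoculum was added per 5 ml tube. Tubes were incubated at 37°C, 24 h for bacteria and 48 h for fungi. MIC was taken as the lowest concentration giving no turbidity.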

Candida albicans [6] = assay: Antifungal activity against Candida albicans ATCC 2091 after 48 hrs by two-fold serial dilution method relative to clotrimazole
Pseudomonas aeruginosa [7] = assay: Antibacterial activity against Pseudomonas aeruginosa ATCC 9027 after 24 hrs by two-fold serial dilution method; settings: ATCC 9027, 24 h; how it was run: as §2
Shigella flexneri [8] = assay: Antibacterial activity against Shigella flexneri ATCC 15391 after 24 hrs by two-fold serial dilution method; settings: ATCC 15391, 24 h; how it was run: as §2
HOP-92 = assay: Cytotoxicity against human HOP92 cells assessed as growth inhibition at 10 uM; settings: read-out: GI
Staphylococcus aureus [9] = assay: Antibacterial activity against Staphylococcus aureus ATCC 6538P after 24 hrs by two-fold serial dilution method; how it was run: as §2
Shigella flexneri [10] = assay: Antibacterial activity against Shigella flexneri ATCC 15391 after 24 hrs by two-fold serial dilution method relative to ofloxacin
Pseudomonas aeruginosa [11] = assay: Antibacterial activity against Pseudomonas aeruginosa ATCC 9027 after 24 hrs by two-fold serial dilution method relative to ofloxacin
HOP-62 = assay: Cytotoxicity against human HOP62 cells assessed as growth inhibition at 10 uM; settings: read-out: GI
HCC 2998 = assay: Cytotoxicity against human HCC2998 cells assessed as growth inhibition at 10 uM; settings: read-out: GI
NCI/ADR-RES = assay: Cytotoxicity against human NCI/ADR-RES cells assessed as growth inhibition at 10 uM; settings: read-out: GI; how it was run: as §1
SK-MEL-2 = assay: Cytotoxicity against human SK-MEL-2 cells assessed as growth inhibition at 10 uM; settings: read-out: GI; how it was run: as §1

| Structure (SMILES) | zone of inhibition at 1000 µg/mL (Staphylococcus aureus [1]) | zone of inhibition at 1000 µg/mL (Candida albicans [2]) | zone of inhibition at 1000 µg/mL (Pseudomonas aeruginosa [3]) | zone of inhibition at 1000 µg/mL (Shigella flexneri [4]) | MIC (Pseudomonas aeruginosa [7]) | MIC (Shigella flexneri [8]) | also measured |
| --- | --- | --- | --- | --- | --- | --- | --- |
| Cn1c(N2CCOCC2)nc(-c2ccco2)c(C#N)c1=O | 15 mm | 22 mm | 17 mm | 17 mm | – | – | inhibition of growth at 10 µM (UACC-257): 69.8%; inhibition of growth at 10 µM (OVCAR-8): 47.1% |
| CCOC(=O)CC(=N)N(NC(=O)CC#N)c1nc(-c2ccccc2)c(C#N)c(=O)n1C | – | – | – | – | 125 µg/mL (≈ 297 µM) | – | MIC (Candida albicans [5]): 125 µg/mL (≈ 297 µM); Activity (Candida albicans [6]): 60% |
| Cn1c(-n2[nH]c3c(c2=O)C(=O)CC(=O)O3)nc(-c2ccco2)c(C#N)c1=O | 15 mm | 22 mm | 16 mm | 17 mm | – | – | – |
| Cn1c(=O)c(C#N)c(-c2ccccc2)n2c(CC#N)nnc12 | 15 mm | 22 mm | 17 mm | 19 mm | – | – | – |
| N#Cc1c(Cl)nc(SCC2CO2)nc1-c1ccccc1 (stereo unspecified) | 15 mm | 22 mm | 16 mm | 22 mm | – | 125 µg/mL (≈ 411 µM) | inhibition of growth at 10 µM (UACC-257): 60.1%; inhibition of growth at 10 µM (OVCAR-8): 48.4% |
| N#Cc1c(Cl)nc(SCC2CO2)nc1-c1ccco1 (stereo unspecified) | 15 mm | 22 mm | 17 mm | 18 mm | – | – | – |
| N#Cc1c(-c2ccco2)nc(SCC2CO2)nc1N1CCOCC1 (stereo unspecified) | 15 mm | 22 mm | 16 mm | 17 mm | – | – | – |
| N#Cc1c(-c2ccco2)nc(SCC(O)CN2CCOCC2)nc1N1CCOCC1 (stereo unspecified) | 15 mm | 25 mm | 18 mm | 17 mm | 125 µg/mL (≈ 290 µM) | – | MIC (Candida albicans [5]): 125 µg/mL (≈ 290 µM); Activity (Candida albicans [6]): 60% |
| N#Cc1c(-c2ccccc2)nc(SCC2CO2)[nH]c1=O (stereo unspecified) | 15 mm | 22 mm | 16 mm | 22 mm | – | 125 µg/mL (≈ 438 µM) | inhibition of growth at 10 µM (HOP-92): 41.5% |
| N#Cc1c(-c2ccc([N+](=O)[O-])cc2)nc(SCC2CO2)[nH]c1=O (stereo unspecified) | 15 mm | 22 mm | 17 mm | 17 mm | – | – | – |
| N#Cc1c(-c2ccco2)nc(SCC2CO2)[nH]c1=O (stereo unspecified) | 18 mm | 25 mm | 18 mm | 24 mm | 125 µg/mL (≈ 454 µM) | 125 µg/mL (≈ 454 µM) | MIC (Candida albicans [5]): 125 µg/mL (≈ 454 µM); MIC (Staphylococcus aureus [9]): 125 µg/mL (≈ 454 µM); Activity (Shigella flexneri [10]): 60%; Activity (Candida albicans [6]): 62%; Activity (Pseudomonas aeruginosa [11]): 50% |
| N#Cc1c(-c2ccccc2)nc(SCC(O)CN2CCOCC2)[nH]c1=O (stereo unspecified) | 15 mm | 22 mm | 16 mm | 18 mm | – | – | – |
| N#Cc1c(-c2ccco2)nc(SCC(O)CN2CCOCC2)[nH]c1=O (stereo unspecified) | 15 mm | 22 mm | 16 mm | 18 mm | – | – | – |
| N#Cc1c(Cl)nc(=S)[nH]c1-c1ccccc1 | 15 mm | 22 mm | 18 mm | 22 mm | 125 µg/mL (≈ 505 µM) | 125 µg/mL (≈ 505 µM) | inhibition of growth at 10 µM (HOP-62): 47.4%; inhibition of growth at 10 µM (HOP-92): 48.5% |
| N#Cc1c(Cl)nc(=S)[nH]c1-c1ccc([N+](=O)[O-])cc1 | 15 mm | 22 mm | 16 mm | 17 mm | – | – | – |
| N#Cc1c(Cl)nc(=S)[nH]c1-c1ccco1 | 15 mm | 22 mm | 18 mm | 17 mm | 62.5 µg/mL (≈ 263 µM) | – | inhibition of growth at 10 µM (HOP-62): 49.6% |

| Structure (SMILES) | zone of inhibition at 1000 µg/mL (Staphylococcus aureus [1]) | zone of inhibition at 1000 µg/mL (Candida albicans [2]) | zone of inhibition at 1000 µg/mL (Pseudomonas aeruginosa [3]) | zone of inhibition at 1000 µg/mL (Shigella flexneri [4]) | MIC (Pseudomonas aeruginosa [7]) | MIC (Shigella flexneri [8]) | also measured |
| --- | --- | --- | --- | --- | --- | --- | --- |
| N#Cc1c(N2CCOCC2)nc(=S)[nH]c1-c1ccc([N+](=O)[O-])cc1 | 15 mm | 22 mm | 16 mm | 18 mm | – | – | – |
| N#Cc1c(N2CCCCC2)nc(=S)[nH]c1-c1ccc([N+](=O)[O-])cc1 | 15 mm | 22 mm | 17 mm | 23 mm | – | 125 µg/mL (≈ 366 µM) | Activity (Shigella flexneri [10]): 60%; Activity (Pseudomonas aeruginosa [11]): 60% |
| N#Cc1c(N2CCCCC2)nc(=S)[nH]c1-c1ccco1 | 18 mm | 22 mm | 16 mm | 17 mm | – | – | MIC (Staphylococcus aureus [9]): 125 µg/mL (≈ 437 µM) |
| N#Cc1c(N2CCN(Cc3ccccc3)CC2)nc(=S)[nH]c1-c1ccccc1 | 15 mm | 22 mm | 18 mm | 20 mm | 125 µg/mL (≈ 323 µM) | 125 µg/mL (≈ 323 µM) | Activity (Shigella flexneri [10]): 60%; Activity (Pseudomonas aeruginosa [11]): 60% |
| N#Cc1c(N2CCN(Cc3ccccc3)CC2)nc(=S)[nH]c1-c1ccc([N+](=O)[O-])cc1 | 15 mm | 22 mm | 16 mm | 17 mm | – | – | inhibition of growth at 10 µM (HCC 2998): 71.8% |
| N#Cc1c(N2CCN(Cc3ccccc3)CC2)nc(=S)[nH]c1-c1ccco1 | 18 mm | 29 mm | 20 mm | 17 mm | 125 µg/mL (≈ 331 µM) | – | MIC (Candida albicans [5]): 125 µg/mL (≈ 331 µM); MIC (Staphylococcus aureus [9]): 3.91 µg/mL (≈ 10.4 µM); Activity (Candida albicans [6]): 75% |
| CCN(CC)CCSc1nc(-c2ccccc2)c(C#N)c(=O)[nH]1 | 18 mm | 25 mm | 18 mm | 21 mm | 125 µg/mL (≈ 381 µM) | 125 µg/mL (≈ 381 µM) | MIC (Candida albicans [5]): 125 µg/mL (≈ 381 µM); MIC (Staphylococcus aureus [9]): 3.91 µg/mL (≈ 11.9 µM); Activity (Shigella flexneri [10]): 60%; Activity (Candida albicans [6]): 62%; inhibition of growth at 10 µM (HCC 2998): 107%; Activity (Pseudomonas aeruginosa [11]): 50%; inhibition of growth at 10 µM (NCI/ADR-RES): 42% |
| COc1ccc(NC(=O)CSc2nc(-c3ccccc3)c(C#N)c(=O)[nH]2)cc1 | 15 mm | 22 mm | 16 mm | 20 mm | – | 125 µg/mL (≈ 319 µM) | Activity (Shigella flexneri [10]): 60% |
| COc1ccc(NC(=O)CSc2nc(-c3ccco3)c(C#N)c(=O)[nH]2)cc1 | 15 mm | 23 mm | 16 mm | 20 mm | – | 125 µg/mL (≈ 327 µM) | Activity (Shigella flexneri [10]): 60% |
| Cn1c(N2CCCCC2)nc(-c2ccccc2)c(C#N)c1=O | 15 mm | 22 mm | 17 mm | 24 mm | – | 125 µg/mL (≈ 425 µM) | inhibition of growth at 10 µM (UACC-257): 71.9%; inhibition of growth at 10 µM (SK-MEL-2): 69.8%; inhibition of growth at 10 µM (OVCAR-8): 42.4% |
| Cn1c(N2CCCCC2)nc(-c2ccco2)c(C#N)c1=O | 15 mm | 22 mm | 16 mm | 19 mm | – | – | inhibition of growth at 10 µM (SK-MEL-2): 70.7% |
| Cn1c(N2CCN(Cc3ccccc3)CC2)nc(-c2ccco2)c(C#N)c1=O | 15 mm | 22 mm | 17 mm | 17 mm | – | – | – |
| Cn1c(-n2[nH]c3c(c2=O)C(=O)CC(=O)O3)nc(-c2ccccc2)c(C#N)c1=O | 15 mm | 22 mm | 19 mm | 17 mm | 125 µg/mL (≈ 331 µM) | – | – |
| CC1(C)S[C@@H]2[C@H](NC(=O)[C@H](N)c3ccccc3)C(=O)N2[C@H]1C(=O)O [AMPICILLIN] | 41 mm | – | 16 mm | 22 mm | – | – | MIC (Staphylococcus aureus [9]): 3.91 µg/mL (≈ 11.2 µM) |
| Clc1ccccc1C(c1ccccc1)(c1ccccc1)n1ccnc1 [CLOTRIMAZOLE] | – | 40 mm | – | – | – | – | MIC (Candida albicans [5]): 12.5 µg/mL (≈ 36.2 µM) |
| CC1COc2c(N3CCN(C)CC3)c(F)cc3c(=O)c(C(=O)O)cn1c23 (stereo unspecified) [OFLOXACIN] | 43 mm | – | 43 mm | 32 mm | 1.95 µg/mL (≈ 5.4 µM) | 7.81 µg/mL (≈ 21.6 µM) | – |
